Laboratory results reported in ChEMBL document CHEMBL1137637, “Quinuclidine derivatives as potential antiparasitics” (Antimicrob Agents Chemother, 2007).

Legend:
[1] = Inhibition of Leishmania mexicana squalene synthase
[2] = biological target: T1, Farnesyltransferase, putative (Trypanosoma cruzi (strain CL Brener), UniProt Q4CXF7); assay: Inhibition of Trypanosoma cruzi squalene synthase
T1 sequence (Q4CXF7 whole entry): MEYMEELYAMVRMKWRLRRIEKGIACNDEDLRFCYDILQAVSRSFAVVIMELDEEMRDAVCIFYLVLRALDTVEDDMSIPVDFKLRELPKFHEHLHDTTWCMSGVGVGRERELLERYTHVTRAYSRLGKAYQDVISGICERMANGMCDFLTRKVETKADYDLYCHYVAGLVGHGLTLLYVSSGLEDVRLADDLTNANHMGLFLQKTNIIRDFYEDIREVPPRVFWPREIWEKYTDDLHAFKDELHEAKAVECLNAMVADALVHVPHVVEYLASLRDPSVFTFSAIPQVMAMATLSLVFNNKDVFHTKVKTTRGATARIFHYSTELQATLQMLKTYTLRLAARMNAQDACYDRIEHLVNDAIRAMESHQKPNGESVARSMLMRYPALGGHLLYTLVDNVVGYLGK

[3] = biological target: T2, Farnesyltransferase, putative (Leishmania major, UniProt Q4Q5W4); assay: Inhibition of Leishmania major recombinant squalene synthase expressed in Escherichia coli by liquid scintillation counter
T2 sequence (Q4Q5W4 whole entry): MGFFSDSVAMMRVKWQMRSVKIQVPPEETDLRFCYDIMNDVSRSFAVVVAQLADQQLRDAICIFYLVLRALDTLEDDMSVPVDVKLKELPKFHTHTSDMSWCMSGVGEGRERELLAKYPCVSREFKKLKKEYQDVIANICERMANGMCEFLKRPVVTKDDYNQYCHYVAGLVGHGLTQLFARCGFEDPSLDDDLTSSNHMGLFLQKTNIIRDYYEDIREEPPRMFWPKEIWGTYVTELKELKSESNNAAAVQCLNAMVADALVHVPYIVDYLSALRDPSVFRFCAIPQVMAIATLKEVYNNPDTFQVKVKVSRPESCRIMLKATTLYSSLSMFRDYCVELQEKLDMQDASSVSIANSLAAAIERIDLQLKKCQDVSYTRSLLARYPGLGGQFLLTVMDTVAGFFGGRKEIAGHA
Summary of the method: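 Soluble E. coli extract expressing L. major SQS truncated by 16 N-terminal and 40 C-terminal residues. Buffer: 50 mM phosphate pH 7.4, 20 mM MgCl2, 5 mM CHAPS, 1% Tween 80, 10 mM DTT, BSA, 0.25 mM NADPH, and a glucose-6-phosphate/G6PDH regenerating system. Substrate 0.5 μM radiolabelled farnesyl pyrophosphate. Squalene band counted by scintillation. IC50 from hyperbolic plot of five concentrations in duplicate, usually run twice.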

Leishmania amazonensis [4] = assay: Inhibition of sterol biosynthesis in Leishmania mexicana amazonensis promastigotes assessed as reduction in exogenous cholesterol level at 1 uM after 96 hrs by gas-liquid chromatography; type: functional; set-up: scale not given: the % may be the effect or the level left
Summary of the method: (§1)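 L. mexicana promastigotes exposed to compound for 96 h. Total lipids extracted and neutral sterols separated from polar lipids by silicic acid column chromatography. Sterols analysed by TLC and by quantitative capillary gas-liquid chromatography with mass spectrometry. Composition expressed as mass % of free sterols, compared with untreated control.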

Leishmania amazonensis [5] = assay: Inhibition of sterol biosynthesis in Leishmania mexicana amazonensis promastigotes assessed as reduction in endogenous 5-dehydro episterol level at 1 uM after 96 hrs by gas-liquid chromatography; type: functional; set-up: scale not given: the % may be the effect or the level left; summary of the method: as §1
Leishmania amazonensis [6] = assay: Inhibition of sterol biosynthesis in Leishmania mexicana amazonensis promastigotes assessed as reduction in endogenous episterol level at 1 uM after 96 hrs by gas-liquid chromatography; type: functional; set-up: scale not given: the % may be the effect or the level left; summary of the method: as §1
Leishmania amazonensis [7] = assay: Inhibition of sterol biosynthesis in Leishmania mexicana amazonensis promastigotes assessed as reduction in exogenous cholesterol level at 3 uM after 96 hrs by gas-liquid chromatography; type: functional; set-up: scale not given: the % may be the effect or the level left; summary of the method: as §1
Leishmania amazonensis [8] = assay: Inhibition of sterol biosynthesis in Leishmania mexicana amazonensis promastigotes assessed as reduction in endogenous 5-dehydro episterol level at 3 uM after 96 hrs by gas-liquid chromatography; type: functional; set-up: scale not given: the % may be the effect or the level left; summary of the method: as §1
Leishmania amazonensis [9] = assay: Inhibition of sterol biosynthesis in Leishmania mexicana amazonensis promastigotes assessed as reduction in endogenous episterol level at 3 uM after 96 hrs by gas-liquid chromatography; type: functional; set-up: scale not given: the % may be the effect or the level left; summary of the method: as §1

**Q.** What does the source list for OC1(c2ccc(-c3ccccc3)cc2)CN2CCC1CC2 (centres undefined)?
**A.** Ki [1]: 12 nM; Ki [2]: 62 nM; IC50 [3]: 13 nM; Activity (Leishmania amazonensis [4]): 17.5%; Activity (Leishmania amazonensis [5]): 65.7%; Activity (Leishmania amazonensis [6]): 16.8%; Activity (Leishmania amazonensis [7]): 39.6%; Activity (Leishmania amazonensis [8]): 39.6%; Activity (Leishmania amazonensis [9]): 20.8%
